From ChEMBL document CHEMBL1275484, “Rifampin and rifaximin resistance in clinical isolates of Clostridium difficile” (Antimicrob Agents Chemother, 2008)
In brackets after ≈: the same amount, converted by molar mass.

Legend:
Format in all cases: functional
[1] = tested on: Clostridioides difficile; test: Antimicrobial activity against Clostridium difficile isolate 59 by agar dilution method
How it was run: (§1)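 CLSI reference agar dilution method for anaerobes, with endpoints read per guideline M11-A7. Rifaximin was dissolved in methanol, diluted in 0.1 M phosphate buffer (pH 7.4) with 0.45% SDS, and tested at 0.0009–256 μg/ml. Rifampin was dissolved in methanol, diluted in water, and tested at 0.00001–256 μg/ml. C. difficile ATCC […] served as control. Isolates were typed by HindIII REA.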

[2] = tested on: Clostridioides difficile; test: Antimicrobial activity against rifaximin-resistant Clostridium difficile isolate 26 expressing RpoB R505K mutant by agar dilution method
How it was run: (§2)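 MICs were found by the CLSI reference agar dilution method for anaerobes, with endpoints read per M11-A7 and C. difficile […] as control. Rifaximin was dissolved in methanol, diluted in 0.1 M phosphate buffer pH 7.4 with 0.45% SDS, and tested at 0.0009–256 μg/ml. Rifampin was dissolved in methanol, diluted in water, and tested at 0.00001–256 μg/ml.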

[3] = tested on: Clostridioides difficile; test: Antimicrobial activity against Clostridium difficile isolate 23 by Etest
How it was run: (§3)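 Rifampin MIC by Etest strip on brucella blood agar, run per the strip maker's instructions. Isolates were HindIII REA-typed clinical C. difficile.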

[4] = tested on: Clostridioides difficile; test: Antimicrobial activity against Clostridium difficile isolate 3 by agar dilution method
How it was run: (§4)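 MIC by CLSI reference agar dilution for anaerobes, with endpoints read per M11-A7 and C. difficile […] as control. Rifaximin was dissolved in methanol, diluted in 0.1 M phosphate buffer pH 7.4 plus 0.45% SDS, and tested at 0.0009–256 μg/ml. Rifampin was dissolved in methanol, diluted in water, and tested at 0.00001–256 μg/ml.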

[5] = tested on: Clostridioides difficile; test: Antimicrobial activity against Clostridium difficile isolate 36 by Etest; how it was run: as §3
[6] = tested on: Clostridioides difficile; test: Antimicrobial activity against Clostridium difficile isolate 33 by agar dilution method; how it was run: as §4
[7] = tested on: Clostridioides difficile; test: Antimicrobial activity against rifaximin-resistant Clostridium difficile isolate 65 expressing RpoB H502N and R505K mutants by agar dilution method; how it was run: as §2
[8] = tested on: Clostridioides difficile; test: Antimicrobial activity against Clostridium difficile isolate 3 by Etest; how it was run: as §3
[9] = tested on: Clostridioides difficile; test: Antimicrobial activity against Clostridium difficile isolate 20 by Etest; how it was run: as §3
[10] = tested on: Clostridioides difficile; test: Antimicrobial activity against Clostridium difficile isolate 12 expressing RpoB H502N and R505K mutants by Etest
How it was run: (§5)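 Rifampin Etest on clinical C. difficile isolates typed by HindIII REA, run per the strip manufacturer's instructions on brucella blood agar, with the MIC read from the strip.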

[11] = tested on: Clostridioides difficile; test: Antimicrobial activity against Clostridium difficile isolate 58 by Etest
How it was run: (§6)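 Rifampin Etest strips were run on brucella blood agar following the manufacturer's instructions to give an MIC. Clinical isolates were typed by HindIII REA.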

[12] = tested on: Clostridioides difficile; test: Antimicrobial activity against Clostridium difficile isolate 29 by agar dilution method; how it was run: as §4
[13] = tested on: Clostridioides difficile; test: Antimicrobial activity against rifaximin-resistant Clostridium difficile isolate 22 expressing RpoB H502N and R505K mutants by agar dilution method; how it was run: as §2
[14] = tested on: Clostridioides difficile; test: Antimicrobial activity against Clostridium difficile isolate 6 by Etest; how it was run: as §6
[15] = tested on: Clostridioides difficile; test: Antimicrobial activity against Clostridium difficile isolate 19 by agar dilution method; how it was run: as §4
[16] = tested on: Clostridioides difficile; test: Antimicrobial activity against Clostridium difficile isolate 20 by agar dilution method; how it was run: as §4
[17] = tested on: Clostridioides difficile; test: Antimicrobial activity against rifaximin-resistant Clostridium difficile isolate 24 expressing RpoB H502N and R505K mutants by Etest; how it was run: as §5
[18] = tested on: Clostridioides difficile; test: Antimicrobial activity against Clostridium difficile isolate 7 by Etest
How it was run: (§7)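 Rifampin MIC by Etest on brucella blood agar, run per the strip manufacturer's instructions, against clinical isolates typed by HindIII REA.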

[19] = tested on: Clostridioides difficile; test: Antimicrobial activity against Clostridium difficile isolate 69 by Etest; how it was run: as §7
[20] = tested on: Clostridioides difficile; test: Antimicrobial activity against Clostridium difficile isolate 42 by agar dilution method; how it was run: as §1
[21] = tested on: Clostridioides difficile; test: Antimicrobial activity against Clostridium difficile isolate 39 by agar dilution method; how it was run: as §1
[22] = tested on: Clostridioides difficile; test: Antimicrobial activity against Clostridium difficile isolate 77 by Etest; how it was run: as §7
[23] = tested on: Clostridioides difficile; test: Antimicrobial activity against Clostridium difficile isolate 1 by Etest; how it was run: as §3
[24] = tested on: Clostridioides difficile; test: Antimicrobial activity against Clostridium difficile isolate 2 by agar dilution method; how it was run: as §4
[25] = tested on: Clostridioides difficile; test: Antimicrobial activity against Clostridium difficile isolate 80 by Etest; how it was run: as §7
[26] = tested on: Clostridioides difficile; test: Antimicrobial activity against Clostridium difficile isolate 77 by agar dilution method
How it was run: (§8)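 CLSI reference agar dilution for anaerobes, with endpoints read per guideline M11-A7. Rifaximin was dissolved in methanol, diluted in 0.1 M phosphate buffer pH 7.4 with 0.45% SDS, and tested at 0.0009–256 μg/ml. Rifampin was dissolved in methanol, diluted in water, and tested at 0.00001–256 μg/ml. Control strain: C. difficile ATCC […]. Isolates were typed by HindIII REA.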

[27] = tested on: Clostridioides difficile; test: Antimicrobial activity against Clostridium difficile isolate 53 by agar dilution method; how it was run: as §1
[28] = tested on: Clostridioides difficile; test: Antimicrobial activity against rifaximin-resistant Clostridium difficile isolate 50 expressing RpoB R505K mutant by Etest; how it was run: as §5
[29] = tested on: Clostridioides difficile; test: Antimicrobial activity against Clostridium difficile isolate 73 by agar dilution method; how it was run: as §8
[30] = tested on: Clostridioides difficile; test: Antimicrobial activity against Clostridium difficile isolate 57 by Etest; how it was run: as §6
[31] = tested on: Clostridioides difficile; test: Antimicrobial activity against Clostridium difficile isolate 76 by agar dilution method; how it was run: as §8
[32] = tested on: Clostridioides difficile; test: Antimicrobial activity against Clostridium difficile isolate 63 by agar dilution method; how it was run: as §8
[33] = tested on: Clostridioides difficile; test: Antimicrobial activity against Clostridium difficile isolate 75 by agar dilution method; how it was run: as §8
[34] = tested on: Clostridioides difficile; test: Antimicrobial activity against Clostridium difficile isolate 41 by agar dilution method; how it was run: as §1
[35] = tested on: Clostridioides difficile; test: Antimicrobial activity against Clostridium difficile isolate 41 by Etest; how it was run: as §6
[36] = tested on: Clostridioides difficile; test: Antimicrobial activity against Clostridium difficile isolate 69 by agar dilution method; how it was run: as §8
[37] = tested on: Clostridioides difficile; test: Antimicrobial activity against Clostridium difficile isolate 75 by Etest; how it was run: as §7
[38] = tested on: Clostridioides difficile; test: Antimicrobial activity against Clostridium difficile isolate 1 by agar dilution method; how it was run: as §4
[39] = tested on: Clostridioides difficile; test: Antimicrobial activity against rifaximin-resistant Clostridium difficile isolate 17 expressing RpoB H502N and I548M mutants by Etest; how it was run: as §5
[40] = tested on: Clostridioides difficile; test: Antimicrobial activity against Clostridium difficile isolate 51 by Etest; how it was run: as §6
[41] = tested on: Clostridioides difficile; test: Antimicrobial activity against rifaximin-resistant Clostridium difficile isolate 64 expressing RpoB H502R mutant by agar dilution method; how it was run: as §2
[42] = tested on: Clostridioides difficile; test: Antimicrobial activity against rifaximin-resistant Clostridium difficile isolate 66 expressing RpoB D492N and R505K mutants by Etest; how it was run: as §5
[43] = tested on: Clostridioides difficile; test: Antimicrobial activity against rifaximin-resistant Clostridium difficile isolate 67 expressing RpoB H502N and R505K mutants by Etest; how it was run: as §5
[44] = tested on: Clostridioides difficile; test: Antimicrobial activity against Clostridium difficile isolate 35 by Etest; how it was run: as §3
[45] = tested on: Clostridioides difficile; test: Antimicrobial activity against Clostridium difficile isolate 19 by Etest; how it was run: as §3
[46] = tested on: Clostridioides difficile; test: Antimicrobial activity against rifaximin-resistant Clostridium difficile isolate 18 expressing RpoB R505K mutant by Etest; how it was run: as §5
[47] = tested on: Clostridioides difficile; test: Antimicrobial activity against Clostridium difficile isolate 10 by agar dilution method; how it was run: as §4
[48] = tested on: Clostridioides difficile; test: Antimicrobial activity against Clostridium difficile isolate 6 by agar dilution method; how it was run: as §1
[49] = tested on: Clostridioides difficile; test: Antimicrobial activity against Clostridium difficile isolate 78 by agar dilution method; how it was run: as §8

CO[C@H]1/C=C/O[C@@]2(C)Oc3c(C)c(O)c4c(O)c(c(/C=N/N5CCN(C)CC5)c(O)c4c3C2=O)NC(=O)/C(C)=C\C=C\[C@H](C)[C@H](O)[C@@H](C)[C@@H](O)[C@@H](C)[C@H](OC(C)=O)[C@@H]1C [RIFAMPIN]
MIC [1]: 0.9 ng/mL (≈ 1.09 nM) | MIC [2]: 128000 ng/mL (≈ 156000 nM) | MIC [3]: < 2 ng/mL | MIC [4]: 0.06 ng/mL (≈ 0.0729 nM) | MIC [5]: < 2 ng/mL | MIC [6]: 0.9 ng/mL (≈ 1.09 nM) | MIC [7]: > 256000 ng/mL | MIC [8]: 4 ng/mL (≈ 4.86 nM) | MIC [9]: < 2 ng/mL | MIC [10]: > 32000 ng/mL | MIC [11]: < 2 ng/mL | MIC [12]: 0.9 ng/mL (≈ 1.09 nM) | MIC [13]: > 256000 ng/mL | MIC [14]: < 2 ng/mL | MIC [15]: 0.9 ng/mL (≈ 1.09 nM) | MIC [16]: 0.9 ng/mL (≈ 1.09 nM) | MIC [17]: > 32000 ng/mL | MIC [18]: < 2 ng/mL | MIC [19]: < 2 ng/mL | MIC [20]: 0.9 ng/mL (≈ 1.09 nM) | MIC [21]: 0.9 ng/mL (≈ 1.09 nM) | MIC [22]: < 2 ng/mL | MIC [23]: < 2 ng/mL | MIC [24]: 0.06 ng/mL (≈ 0.0729 nM) | MIC [25]: < 2 ng/mL | MIC [26]: 0.06 ng/mL (≈ 0.0729 nM) | MIC [27]: 1.9 ng/mL (≈ 2.31 nM) | MIC [28]: > 32000 ng/mL | MIC [29]: 0.06 ng/mL (≈ 0.0729 nM) | MIC [30]: < 2 ng/mL | MIC [31]: 0.06 ng/mL (≈ 0.0729 nM) | MIC [32]: 0.4 ng/mL (≈ 0.486 nM) | MIC [33]: 0.06 ng/mL (≈ 0.0729 nM) | MIC [34]: 0.9 ng/mL (≈ 1.09 nM) | MIC [35]: < 2 ng/mL | MIC [36]: 0.06 ng/mL (≈ 0.0729 nM) | MIC [37]: < 2 ng/mL | MIC [38]: 0.06 ng/mL (≈ 0.0729 nM) | MIC [39]: > 32000 ng/mL | MIC [40]: < 2 ng/mL | MIC [41]: > 256000 ng/mL | MIC [42]: > 32000 ng/mL | MIC [43]: > 32000 ng/mL | MIC [44]: < 2 ng/mL | MIC [45]: < 2 ng/mL | MIC [46]: > 32000 ng/mL | MIC [47]: 0.06 ng/mL (≈ 0.0729 nM) | MIC [48]: 0.06 ng/mL (≈ 0.0729 nM) | MIC [49]: 0.06 ng/mL (≈ 0.0729 nM)
